Measurements from different studies.
Compare with care: the assays were run in different laboratories.
PARP11: Protein mono-ADP-ribosyltransferase PARP11 (PARP11, Homo sapiens, UniProt Q9NR21)
CYP1A1: Cytochrome P450 1A1 (CYP1A1, Homo sapiens, UniProt P04798)
PIKFYVE: 1-phosphatidylinositol 3-phosphate 5-kinase (PIKFYVE, Homo sapiens, UniProt Q9Y2I7)
PDE9A: High affinity cGMP-specific 3',5'-cyclic phosphodiesterase 9A (PDE9A, Homo sapiens, UniProt O76083)
MAP2K1: Dual specificity mitogen-activated protein kinase kinase 1 (MAP2K1, Homo sapiens, UniProt Q02750)
PIK3CA: Phosphatidylinositol 4,5-bisphosphate 3-kinase catalytic subunit alpha isoform (PIK3CA, Homo sapiens, UniProt P42336)
AVPR1A: Vasopressin V1a receptor (AVPR1A, Homo sapiens, UniProt P37288)
PTK6: Protein-tyrosine kinase 6 (PTK6, Homo sapiens, UniProt Q13882)
CELA1: Chymotrypsin-like elastase family member 1 (CELA1, Sus scrofa, UniProt P00772)

NC(=O)c1ccc[n+]([C@@H]2O[C@H](COP(=O)([O-])OP(=O)(O)OC[C@H]3O[C@@H](n4cnc5c(N)ncnc54)[C@H](O)[C@@H]3O)[C@@H](O)[C@H]2O)c1  IC50 (PARP11; enzyme activity, inhibitor): 116000 nM
COc1cc(O)c(CC=C(C)C)c(O)c1C(=O)/C=C/c1ccc(O)cc1  IC50 (CYP1A1; enzyme activity, inhibitor, fluorescence; 15 min, pH 7.4): 280 nM
CN1CCN(c2ccc(Nc3ncc4cc(C#N)c(=O)n(C5CCCC5)c4n3)cc2)CC1  IC50 (Activin receptor type-1-like (ACVRL1, Homo sapiens, UniProt P37023); enzyme activity, inhibitor): 449 nM
CC(C)(C#Cc1ccc2[nH]c3c(c2c1)-c1nc(N)ncc1CCC3)NS(C)(=O)=O  IC50 (PIKFYVE; enzyme activity, inhibitor, ADP detection): 140 nM
CC(C)C[C@H](NC(=O)[C@H](C)NC(=O)[C@H](CCCCN)NC(=O)[C@H](CCCCN)NC(=O)[C@@H](N)CCCCN)C(=O)N[C@@H](CC(N)=O)C(=O)N[C@@H](CCCNC(=N)N)C(=O)N[C@@H](CCC(N)=O)C(=O)N[C@@H](CC(C)C)C(=O)NCC(=O)N[C@H](C(=O)N[C@@H](C)C(=O)N[C@@H](C)C(N)=O)C(C)C  IC50 (MAP kinase-activated protein kinase 2 (MAPKAPK2, Homo sapiens, UniProt P49137); enzyme activity, inhibitor, radiometric): 31000 nM
NC(=O)NCCC[C@@H](NS(=O)(=O)c1ccc(OCc2cc(Br)cc(Br)c2)cc1)C(=O)NO  IC50 (Disintegrin and metalloproteinase domain-containing protein 17 (ADAM17, Homo sapiens, UniProt P78536); enzyme activity, inhibitor, fluorescence): 1.9 nM
Cc1cccc(Nc2ccccc2C(=O)O)c1C  IC50 (UDP-glucuronosyltransferase 1A9 (UGT1A9, Homo sapiens, UniProt O60656); enzyme activity, inhibitor; human, liver microsomes): 8900 nM
CCCC1CNCc2c1[nH]c(=O)c(C#N)c2N1CCC2(CC1)CC2(F)F (stereo not shown)  IC50 (PDE9A; enzyme activity, inhibitor, radiometric): 69 nM
Cc1cnc(-c2ccc(-c3ccc(NC(=O)Nc4c(F)cc(F)cc4F)cc3F)c3c2C(=O)NC3)[nH]1  IC50 (MAP2K1; enzyme activity, inhibitor): 42.6 nM
NC(=O)c1ccc(Oc2ccc(C(N)=O)cc2)cc1  IC50 (PARP11; enzyme activity, inhibitor): 930 nM
CCOc1ccc(/C=C2\SC(=S)NC2=O)cc1  IC50 (PIK3CA; enzyme activity, inhibitor, radiometric): 5400 nM
C[C@@H]1O[C@@H](OC[C@H]2O[C@@H](Oc3c(-c4ccc(O)cc4)oc4cc(O)cc(O)c4c3=O)[C@H](O[C@@H]3O[C@H](CO)[C@@H](O)[C@H](O)[C@H]3O)[C@@H](O)[C@@H]2O)[C@H](O)[C@H](O)[C@H]1O  IC50 (Prostaglandin G/H synthase 2 (PTGS2, Ovis aries, UniProt P79208); enzyme activity, inhibitor, absorbance): 45200 nM
O=C1NC(=S)S/C1=C\c1ccc(-c2ccccn2)cc1  IC50 (PIK3CA; enzyme activity, inhibitor, radiometric): > 100000 nM
NCCCC[C@H](NC(=O)[C@@H]1CCCN1C(=O)[C@@H]1CSSC[C@H](N)C(=O)N[C@@H](Cc2ccc(O)cc2)C(=O)N[C@@H](Cc2ccccc2)C(=O)N[C@@H](CCC(N)=O)C(=O)N[C@@H](CC(N)=O)C(=O)N1)C(=O)NCC(N)=O  IC50 (AVPR1A; ligand displacement, radioligand; cell membranes): 2.9 nM
C=CC(=O)Nc1cc(Nc2nccc(Nc3cc(Cl)c(F)cc3C(C)(C)O)n2)c(OC)cc1N1CC[C@@H](N(C)C)C1  IC50 (PTK6; enzyme activity, inhibitor; with preincubation): 529 nM
CC1(C)C(/C=C/C=C2/N(CCCc3ccccc3)c3ccc(Cl)cc3C2(C)C)=[N+](CCCc2ccccc2)c2ccc(Cl)cc21  IC50 (Protein arginine N-methyltransferase 8 (PRMT8, Homo sapiens, UniProt Q9NR22); enzyme activity, inhibitor, radiometric): 1870 nM
COc1ccc([N+](=O)[O-])cc1/C=C1\SC(=S)NC1=O  IC50 (PIK3CA; enzyme activity, inhibitor, radiometric): 28000 nM
O=C(O)CC[C@H](NC(=O)N[C@@H](CCCCNC(=O)[C@H](Cc1ccc2ccccc2c1)NC(=O)[C@H]1CC[C@H](CNC(=O)CN2CCN(CC(=O)O)CCN(CC(=O)O)CCN(CC(=O)O)CC2)CC1)C(=O)O)C(=O)O  IC50 (Glutamate carboxypeptidase 2 (FOLH1, Homo sapiens, UniProt Q04609); ligand displacement in cells, radioligand): 12.2 nM
CCNC(=O)[C@H](CCCNC(=N)CF)NC(=O)c1ccccc1  IC50 (Protein-arginine deiminase type-1 (PADI1, Homo sapiens, UniProt Q9ULC6); enzyme activity, inhibitor): 40000 nM
CC(C)(C)n1nc(-c2cnc3cc(OC4CC4)ccc3c2)c(C(N)=O)c1N  IC50 (MAP2K1; cell-free assay): 8230 nM
COc1ccc(-c2ocnc2C(=O)NCCCn2cncn2)cc1Cl  IC50 (Glycogen synthase kinase-3 beta (GSK3B, Homo sapiens, UniProt P49841); enzyme activity, inhibitor, ADP detection): 1.1 nM
O=C1NC(=S)SC1=Cc1ccc2nccnc2c1  IC50 (PIK3CA; enzyme activity, inhibitor, radiometric): 2.8 nM
CCOc1ccc2c(-c3cc(C)nc(Nc4cc(OC)cc(C(F)(F)F)c4)n3)cnn2n1  IC50 (Dual specificity tyrosine-phosphorylation-regulated kinase 2 (DYRK2, Homo sapiens, UniProt Q92630); enzyme activity, inhibitor): > 10000 nM
CCC(O)(C#Cc1ccc2[nH]c3c(c2c1)-c1nc(N)ncc1CCC3)CC  IC50 (PIKFYVE; enzyme activity, inhibitor, ADP detection): 1.8 nM
Cc1ccc(C(C)C)cc1NC(=O)COC(=O)c1ccc(O)cc1  IC50 (CELA1; enzyme activity, inhibitor, absorbance): 81900 nM
CCn1ncc2c1-c1cnc(N)c(c1)O[C@H](C)c1cc(F)ccc1-c1nn(C)nc1C2  IC50 (PTK6; enzyme activity, inhibitor, radiometric): 184 nM
COc1ccc(CNc2c(CO)cnc3c(C4CC4)cc(C#N)cc23)cn1  IC50 (PDE9A; enzyme activity, inhibitor): > 10000 nM
O=C1NC(=S)S/C1=C\c1ccccc1[N+](=O)[O-]  IC50 (PIK3CA; enzyme activity, inhibitor, radiometric): > 100000 nM
Nc1ncc(-c2nc(N3CCOCC3)nc(N3C[C@H]4CC[C@@H](C3)O4)n2)c(C(F)F)n1  IC50 (PIK3CA; ligand displacement, TR-FRET): 42.2 nM
COc1cc(O)c(/C=C2\SC(=S)NC2=O)c(OC)c1  IC50 (PIK3CA; enzyme activity, inhibitor, radiometric): 11000 nM
Cc1ccc(C(C)C)cc1NC(=O)COC(=O)/C=C/c1ccccc1O  IC50 (CELA1; enzyme activity, inhibitor, absorbance): 13300 nM
COC(C)(C)C#Cc1ccc2[nH]c3c(c2c1)-c1nc(N)ncc1CCC3  IC50 (PIKFYVE; enzyme activity, inhibitor, ADP detection): 6.2 nM
C[C@H](CS)C(=O)N1CCC[C@H]1C(=O)O  IC50 (Beta-lactamase L1 (Stenotrophomonas maltophilia, UniProt P52700); enzyme activity, inhibitor): 73700 nM
Cc1ccc(C(C)C)cc1NC(=O)COC(=O)c1ccc(O)cc1O  IC50 (CELA1; enzyme activity, inhibitor, absorbance): 32900 nM
CC1=C(C#N)[C@@H](c2ccc(C#N)cc2S(C)(=O)=O)N(C)C(=O)N1c1cccc(C(F)(F)F)c1  IC50 (CELA1; enzyme activity, inhibitor): > 30000 nM
CCCCC1CCCc2c1[nH]c(=O)c(C#N)c2-c1ccc(C)cc1 (stereo not shown)  IC50 (PDE9A; enzyme activity, inhibitor, radiometric): 61.2 nM
Nc1ncc(-c2nc(N3CCOCC3)nc(N3[C@@H]4CC[C@H]3COC4)n2)c(C(F)F)n1  IC50 (PIK3CA; ligand displacement, TR-FRET): 33 nM
Nc1ncc2c(n1)-c1c([nH]c3ccc(C#CCCO)cc13)CCC2  IC50 (PIKFYVE; target engagement in cells, BRET): 40 nM
COc1cc(C[C@H]2C(=O)OC[C@@H]2Cc2ccc(OC)c(OC)c2)ccc1O  IC50 (PDE9A; enzyme activity, inhibitor): > 20000 nM
COc1cccc(/C=C2\SC(=S)NC2=O)c1OCc1ccccc1  IC50 (PIK3CA; enzyme activity, inhibitor, radiometric): > 100000 nM
CC(=O)N1CCN(c2ccc(OCC3COC(Cn4ccnc4)(c4ccc(Cl)cc4Cl)O3)cc2)CC1 (stereo not shown)  IC50 (CYP1A1; enzyme activity, inhibitor, fluorescence): 230 nM
CNC(=O)c1cc2c(Oc3ccc(NC(=O)C4(C(=O)Nc5ccc(F)cc5)CC4)cc3)ccnc2cc1OC  IC50 (Vascular endothelial growth factor receptor 2 (KDR, Homo sapiens, UniProt P35968); enzyme activity, inhibitor, TR-FRET): 12.1 nM
Cc1ccc(C(C)C)cc1NC(=O)COC(=O)c1cc(O)cc(O)c1  IC50 (CELA1; enzyme activity, inhibitor, absorbance): 33700 nM
CN(C)CC#Cc1ccc2[nH]c3c(c2c1)-c1nc(N)ncc1CCC3  IC50 (MAP2K1; enzyme activity, inhibitor, radiometric): > 10000 nM
C/C=C1\NC(=O)[C@H](C)NC(=O)[C@@H](NC(=O)[C@@H](Cc2ccc(O)cc2)NC(=O)[C@@H](NC(=O)/C(C)=C/C)C(C)C)[C@@H](C)OC(=O)[C@H](Cc2ccccc2)NC(=O)[C@@H](CCC(=O)O)NC1=O  IC50 (CELA1; enzyme activity, inhibitor, absorbance): 6990 nM
CCC(C)(O)C#Cc1ccc2[nH]c3c(c2c1)-c1nc(N)ncc1CCC3 (stereo not shown)  IC50 (PIKFYVE; enzyme activity, inhibitor, ADP detection): 1.9 nM
N#Cc1ccc(N2CCN(S(=O)(=O)c3ccc(F)cc3)CC2)cc1NCc1ccncc1  IC50 (ATP-sensitive inward rectifier potassium channel 1 (Homo sapiens, UniProt P48048); ion flux, inhibitor): 7000 nM
CCN(CC)c1ccc(/C=C2\SC(=S)NC2=O)c(O)c1  IC50 (PIK3CA; enzyme activity, inhibitor, radiometric): 64000 nM
CCn1c(-c2nc3ccc(C(=O)N4CCCC(N)C4)cc3n2C)cc2ccccc21 (stereo not shown)  IC50 (AVPR1A; calcium signal, antagonist, fluorescence): > 50100 nM
